≈ marks a conversion by molar mass, not a printed value.
Legend:
[1] = Antitubercular activity against Mycobacterium tuberculosis H37Ra ATCC 25177 dormant stage infected in human THP1 cells measured on day 12 by nitrate reductase assay; type: functional, THP-1; conditions: ATCC 25177, 288 h
[2] = Antitubercular activity against Mycobacterium tuberculosis H37Ra ATCC 25177 active stage infected in human THP1 cells measured on day 8 by nitrate reductase assay; type: functional, THP-1; conditions: ATCC 25177, 192 h
[3] = Antitubercular activity against Mycobacterium tuberculosis H37Ra ATCC 25177 active stage measured on day 8 by XTT reduction menadione based two-fold dilution assay; type: functional; conditions: ATCC 25177, 192 h
How it was run: (§1)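 M. tuberculosis H37Ra ATCC 25177 was exposed to 0.7–100 μg/mL in two-fold steps (0.7, 1.5, 3.1 … 100). Active stage was read after 8 days and dormant stage after 12 days of incubation. Inhibition was read by XTT reduction menadione assay (XRMA), absorbance 470 nm. MIC90 is the concentration giving ≥90% inhibition (µg/mL).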

[4] = Antitubercular activity against Mycobacterium tuberculosis H37Ra ATCC 25177 dormant stage measured on day 12 by XTT reduction menadione based two-fold dilution assay; type: functional; conditions: ATCC 25177, 288 h; how it was run: as §1
[5] = Antitubercular activity against Mycobacterium bovis BCG ATCC 35743 active stage measured on day 8 by nitrate reductase based two-fold dilution assay; type: functional, Mycobacterium bovis BCG str. ATCC 35743; conditions: Mycobacterium tuberculosis variant bovis BCG, ATCC 35743, 192 h
[6] = Antitubercular activity against Mycobacterium bovis BCG ATCC 35743 dormant stage measured on day 12 by nitrate reductase based two-fold dilution assay; type: functional, Mycobacterium bovis BCG str. ATCC 35743; conditions: Mycobacterium tuberculosis variant bovis BCG, ATCC 35743, 288 h
[7] = Cytotoxicity against human THP1 cells by MTT assay; type: toxicity, cell-based, THP-1
[8] = Cytotoxicity against human MCF7 cells by MTT assay; type: toxicity, cell-based
[9] = Cytotoxicity against human HCT116 cells by MTT assay; type: toxicity, cell-based, HCT-116
[10] = Selectivity index, ratio of GI50 for human MCF7 cells to MIC90 for Mycobacterium tuberculosis H37Ra ATCC 25177 active stage; type: toxicity, cell-based; conditions: read-out: Selectivity Index
How it was run: (§2)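 Cytotoxicity was measured on human MCF-7, HCT116 and THP-1 cells by MTT assay, with paclitaxel as reference. GI50 is the concentration inhibiting 50% of cell growth. The selectivity index is GI50 for the given cell line divided by MIC90 for the given mycobacterial strain and stage.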

[11] = Selectivity index, ratio of GI50 for human MCF7 cells to MIC90 for Mycobacterium tuberculosis H37Ra ATCC 25177 dormant stage; type: toxicity, cell-based; conditions: read-out: Selectivity Index
How it was run: (§3)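 Cytotoxicity was measured on human MCF-7, HCT116 and THP-1 cells by MTT assay, with paclitaxel as reference. The selectivity index is GI50 for the given cell line divided by MIC90 for the given mycobacterial strain and stage.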

[12] = Selectivity index, ratio of GI50 for human MCF7 cells to MIC90 for Mycobacterium bovis BCG ATCC 35743 active stage; type: toxicity, cell-based; conditions: read-out: Selectivity Index; how it was run: as §2
[13] = Selectivity index, ratio of GI50 for human MCF7 cells to MIC90 for Mycobacterium bovis BCG ATCC 35743 dormant stage; type: toxicity, cell-based; conditions: read-out: Selectivity Index; how it was run: as §3
[14] = Selectivity index, ratio of GI50 for human HCT116 cells to MIC90 for Mycobacterium tuberculosis H37Ra ATCC 25177 active stage; type: toxicity, cell-based, HCT-116; conditions: read-out: Selectivity Index; how it was run: as §2
[15] = Selectivity index, ratio of GI50 for human HCT116 cells to MIC90 for Mycobacterium tuberculosis H37Ra ATCC 25177 dormant stage; type: toxicity, cell-based, HCT-116; conditions: read-out: Selectivity Index; how it was run: as §3
[16] = Selectivity index, ratio of GI50 for human HCT116 cells to MIC90 for Mycobacterium bovis BCG ATCC 35743 active stage; type: toxicity, cell-based, HCT-116; conditions: read-out: Selectivity Index; how it was run: as §2
[17] = Selectivity index, ratio of GI50 for human HCT116 cells to MIC90 for Mycobacterium bovis BCG ATCC 35743 dormant stage; type: toxicity, cell-based, HCT-116; conditions: read-out: Selectivity Index; how it was run: as §3
[18] = Selectivity index, ratio of GI50 for human THP1 cells to MIC90 for Mycobacterium tuberculosis H37Ra ATCC 25177 active stage; type: toxicity, cell-based, THP-1; conditions: read-out: Selectivity Index; how it was run: as §2
[19] = Selectivity index, ratio of GI50 for human THP1 cells to MIC90 for Mycobacterium tuberculosis H37Ra ATCC 25177 dormant stage; type: toxicity, cell-based, THP-1; conditions: read-out: Selectivity Index; how it was run: as §3
[20] = Selectivity index, ratio of GI50 for human THP1 cells to MIC90 for Mycobacterium bovis BCG ATCC 35743 active stage; type: toxicity, cell-based, THP-1; conditions: read-out: Selectivity Index; how it was run: as §2
[21] = Selectivity index, ratio of GI50 for human THP1 cells to MIC90 for Mycobacterium bovis BCG ATCC 35743 dormant stage; type: toxicity, cell-based, THP-1; conditions: read-out: Selectivity Index; how it was run: as §3
Escherichia coli [22] = assay: Antibacterial activity against Escherichia coli; type: functional
Pseudomonas aeruginosa [23] = assay: Antibacterial activity against Pseudomonas aeruginosa; type: functional
Staphylococcus aureus [24] = assay: Antibacterial activity against Staphylococcus aureus; type: functional
Bacillus subtilis [25] = assay: Antibacterial activity against Bacillus subtilis; type: functional
Escherichia coli [26] = assay: Growth inhibition of Escherichia coli at 30 ug/ml; type: functional; conditions: read-out: GI
Escherichia coli [27] = assay: Growth inhibition of Escherichia coli at 10 ug/ml; type: functional; conditions: read-out: GI
Escherichia coli [28] = assay: Growth inhibition of Escherichia coli at 3 ug/ml; type: functional; conditions: read-out: GI
How it was run: (§4)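 Screened against Gram-negative E. coli and P. aeruginosa and Gram-positive S. aureus and B. subtilis. Compound was tested at 3 µg/ml, and the read-out is percent growth inhibition.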

Pseudomonas aeruginosa [29] = assay: Growth inhibition of Pseudomonas aeruginosa at 30 ug/ml; type: functional; conditions: read-out: GI
Pseudomonas aeruginosa [30] = assay: Growth inhibition of Pseudomonas aeruginosa at 10 ug/ml; type: functional; conditions: read-out: GI
Pseudomonas aeruginosa [31] = assay: Growth inhibition of Pseudomonas aeruginosa at 3 ug/ml; type: functional; conditions: read-out: GI; how it was run: as §4
Staphylococcus aureus [32] = assay: Growth inhibition of Staphylococcus aureus at 30 ug/ml; type: functional; conditions: read-out: GI
Staphylococcus aureus [33] = assay: Growth inhibition of Staphylococcus aureus at 10 ug/ml; type: functional; conditions: read-out: GI
Staphylococcus aureus [34] = assay: Growth inhibition of Staphylococcus aureus at 3 ug/ml; type: functional; conditions: read-out: GI; how it was run: as §4
Bacillus subtilis [35] = assay: Growth inhibition of Bacillus subtilis at 30 ug/ml; type: functional; conditions: read-out: GI
Bacillus subtilis [36] = assay: Growth inhibition of Bacillus subtilis at 10 ug/ml; type: functional; conditions: read-out: GI
Bacillus subtilis [37] = assay: Growth inhibition of Bacillus subtilis at 3 ug/ml; type: functional; conditions: read-out: GI; how it was run: as §4

Compound: COc1ccc(-c2csc(N/N=C(\C)c3sc(-c4ccccc4)nc3C)n2)cc1
- MIC90 [1]: 9.38 mg/L (≈ 22.3 µM)
- MIC90 [2]: 12.3 mg/L (≈ 29.3 µM)
- IC50 [3]: 0.078 mg/L (≈ 0.185 µM)
- MIC90 [3]: 6.87 mg/L (≈ 16.3 µM)
- IC50 [4]: 0.075 mg/L (≈ 0.178 µM)
- MIC90 [4]: 7.15 mg/L (≈ 17 µM)
- IC50 [5]: 2.43 mg/L (≈ 5.78 µM)
- MIC90 [5]: 13.5 mg/L (≈ 32.1 µM)
- IC50 [6]: 2.82 mg/L (≈ 6.71 µM)
- MIC90 [6]: 14 mg/L (≈ 33.3 µM)
- GI50 ([7]; THP1 cells): > 100 mg/L
- GI90 ([7]; thp-1): > 100 mg/L
- GI50 ([8]; MCF7 cells): > 100 mg/L
- GI90 ([8]; mcf7): > 100 mg/L
- GI50 ([9]; HCT116 cells): > 100 mg/L
- GI90 ([9]; hct-116): > 100 mg/L
- selectivity ratio [10]: 15
- selectivity ratio [11]: 14
- selectivity ratio [12]: 7
- selectivity ratio [13]: 7
- selectivity ratio [14]: 15
- selectivity ratio [15]: 14
- selectivity ratio [16]: 7
- selectivity ratio [17]: 7
- selectivity ratio [18]: 15
- selectivity ratio [19]: 14
- selectivity ratio [20]: 7
- selectivity ratio [21]: 7
- MIC (Escherichia coli [22]): > 30 mg/L
- MIC (Pseudomonas aeruginosa [23]): > 30 mg/L
- MIC (Staphylococcus aureus [24]): > 30 mg/L
- MIC (Bacillus subtilis [25]): > 30 mg/L
- inhibition of growth at 30 µg/mL (Escherichia coli [26]): 84.6%
- inhibition of growth at 10 µg/mL (Escherichia coli [27]): 71.1%
- inhibition of growth at 3 µg/mL (Escherichia coli [28]): 52.1%
- inhibition of growth at 30 µg/mL (Pseudomonas aeruginosa [29]): 85%
- inhibition of growth at 10 µg/mL (Pseudomonas aeruginosa [30]): 69.9%
- inhibition of growth at 3 µg/mL (Pseudomonas aeruginosa [31]): 48.7%
- inhibition of growth at 30 µg/mL (Staphylococcus aureus [32]): 83.7%
- inhibition of growth at 10 µg/mL (Staphylococcus aureus [33]): 69.2%
- inhibition of growth at 3 µg/mL (Staphylococcus aureus [34]): 48.8%
- inhibition of growth at 30 µg/mL (Bacillus subtilis [35]): 82.5%
- inhibition of growth at 10 µg/mL (Bacillus subtilis [36]): 66.8%
- inhibition of growth at 3 µg/mL (Bacillus subtilis [37]): 44.9%

Source: ChEMBL document CHEMBL3872252, “New bithiazolyl hydrazones: Novel synthesis, characterization and antitubercular evaluation” (Bioorg Med Chem Lett, 2017)
